Measured values published in PubChem BioAssay AID504383 (The Scripps Research Institute Molecular Screening Center, 2011).
Where “and” joins values, the source holds several entries; their conditions need not be identical. Equal values may be shown once. In all, about 2,500 compounds went through this assay and about 1,200 (48%) were called active.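 The calls were made as follows: active = mean activation above the low control average plus 3 SD, as set in the primary screen (cut at about 12% in these data); inactive = the rest.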 The set was probably picked from earlier hits. The list shows a part of the results.

The molecules below were run against Troponin I, cardiac muscle (Homo sapiens) + Troponin T, cardiac muscle (Homo sapiens) + Troponin C, slow skeletal and cardiac muscles (Homo sapiens) (UniProt P19429+P45379+P63316) (assay: cardiac RTF calcium sensitivity activators, confirmation, biochemical, IANBD-TnC fluorescence, triplicate (AID 504383;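 also: 0% = DMSO at 0.472 mM calcium and 100% = DMSO at 2.9 mM calcium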)). Conditions: IANBD-labeled cardiac RTF, Ca2+ sensitivity fluorescence, at 7.2 µM, hits give high values, tested at EC20 calcium, 0.472 mM.
In short: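 Assay system: labelled regulated thin filaments / Timing: 15 min at 25 °C / Detection: fluorescence intensity of labelled filaments / Measure: fluorescence gain scaled between EC20 and EC100 calcium controls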

Row | SMILES | activation
1 | CCn1c(O)c(C=Nc2ccc(N3CCOCC3)cc2)c(=O)n(CC)c1=S | 88.4% (active)
2 | O=[N+]([O-])c1ccc(N2CCCCCC2)c2nonc12 | 31.9% (active)
3 | CCC1(C)OC(c2ccccc2)=C/C(=C/C=C2C(=O)NC(=O)NC2=O)O1 (stereo not drawn) | 32.1% (active)
4 | O=c1[nH]c(=S)n(-c2ccc(Br)cc2)c(O)c1C=Nc1ccc(N2CCOCC2)cc1 | 6.9% (inactive)
5 | Cc1ccc(-n2c(O)c(/C=C/C=Nc3ccccc3)c(=O)[nH]c2=O)cc1 | 26.4% (active)
6 | O=c1[nH]c(O)c(C=Nc2ccccc2Oc2ccccc2)c(=O)[nH]1 | 10.2% (inactive)
7 | COCCOC(=O)c1c(N)n(Cc2ccco2)c2nc3ccccc3nc12 | 8.08% (inactive)
8 | Cc1cccc(-n2c(O)c(/C=C/C=Nc3ccccc3)c(=O)[nH]c2=O)c1 | 414% (active)
9 | Cn1c(O)c(/C=C/C=Nc2ccccc2)c(=O)n(C)c1=O | 9.76% (inactive)
10 | O=c1cc(C(F)(F)F)c2cc3c4c(c2o1)CCCN4CCC3 | 67.7% (active)
11 | CC1=C[C@@H]2c3cccc4[nH]cc(c34)C[C@H]2N(C)C1 | 50% (active)
12 | CN1/C(=C\C=C2C(=O)NC(=S)NC2=O)C(C)(C)c2ccccc21 | 10.4% (inactive)
13 | CN1CCN(c2ccc3c(c2)S(=O)(=O)c2ccccc2C3=O)CC1 | 2.45% (inactive)
14 | CN1CCC2(CC1)C(C#N)=C(N)NC(S)=C2C#N | 6.17% (inactive) and 11.4% (inactive)
15 | CCN(CC)c1ccc(/C=N/c2sc3c(c2C#N)C2CCN3CC2)c(O)c1 | 7.45% (inactive)
16 | O=C1NC(=O)N(c2cccc(Cl)c2)C(=O)/C1=C\c1ccc(Sc2nc3ccccc3[nH]2)o1 | 11.5% (inactive)
17 | NC(=O)c1c(NC(=O)c2ccc(S(=O)(=O)N(CCCl)CCCl)cc2)sc2c1CCCCC2 | 14.1% (active)
18 | COCCNC(=O)c1c(N)n(Cc2ccco2)c2nc3ccccc3nc12 | 16.3% (active)
19 | O=[N+]([O-])c1ccc(N2CCCC2)c2ncccc12 | 38.3% (active)
20 | C=CCn1c(O)c(C=NC2CCN(Cc3ccccc3)CC2)c(=O)[nH]c1=O | 6.93% (inactive)
21 | COc1ccc(N=Nc2c(O)[nH]c(=S)[nH]c2=O)cc1 | 6.09% (inactive)
22 | O=C(CN1CCN(c2ccccc2F)CC1)Nc1cccnc1Cl | 27.1% (active)
23 | COC(=O)C1=C(c2cccc(C#N)c2)C[C@@H]2CC[C@H]1N2C(=O)N1CCOCC1 | 14.3% (active)

Row | SMILES | activation
24 | O=c1[nH]c(=O)n(-c2ccccc2)c(O)c1/C=C/C=Nc1ccccc1 | 8.9% (inactive)
25 | CN1/C(=C\C=C2C(=O)NC(=O)NC2=O)C(C)(C)c2ccccc21 | 9.74% (inactive)
26 | CCN1C[C@]2(CO)CC[C@H](OC)[C@@]34C5C[C@H]6[C@H](OC)C5[C@](O)(C[C@H]6OC)[C@@H](C(OC)C23)[C@@H]14 (stereo partly drawn) | 15.5% (active)
27 | O=c1[nH]c(=O)n(Cc2ccc(F)cc2)c(O)c1/C=N/Nc1ccccc1 | 107% (active)
28 | COC(=O)[C@H]1C[C@@H]1[C@H](NP(=O)(c1ccccc1)c1ccccc1)c1ccccc1 | -0.05% (inactive)
29 | N#CC(C#N)=Cc1ccc(-c2ccccc2F)o1 | 45.7% (active)
30 | CCCCC(=O)N/N=C/c1c(O)n(CC)c(=S)n(CC)c1=O | 4.35% (inactive)
31 | C#C[C@]1(O)CC[C@H]2[C@@H]3CCC4=Cc5nc6nc7ccccc7n6cc5C[C@]4(C)[C@H]3CC[C@@]21C | 6.44% (inactive)
32 | CN1CCN(Cc2cn(C)c3ccccc23)CC1CCO (stereo not drawn) | 40.5% (active)
33 | O=C1NC(=S)SC1=Cc1ccc(N(CCCl)CCCl)cc1 | 0.25% (inactive)
34 | CCN(CC)C(=O)c1ccc(NC(=O)COc2ccc([N+](=O)[O-])cc2Cl)cc1 | 4.48% (inactive)
35 | CCCCN1C(=O)NC(=O)C2(Cc3ccccc3N3CCOCC32)C1=O (stereo not drawn) | 4.27% (inactive)
36 | C=Cn1ccnc1P(=S)(c1nccn1C=C)c1nccn1C=C | 23.4% (active)
37 | CNS(=O)(=O)c1ccc(N=Cc2c(O)n(-c3ccccc3)c(=O)[nH]c2=O)cc1 | 37.6% (active)
38 | COc1ccc(CN2C(=O)NC(=O)/C(=C/c3ccoc3)C2=O)cc1 | 10.9% (inactive)
39 | Cc1cc(C)c(Cn2c(C(=O)O)c(C=O)c3ccccc32)c(C)c1 | 10.3% (inactive)
40 | Cc1cc2c(C(F)(F)F)cc(=O)oc2c2c1NCCC2 | 79.4% (active)
41 | OC12CCCCC1C(c1ccccc1)NCC2 (stereo not drawn) | 7.25% (inactive)
42 | Nc1c(C(=O)NCC2CCCO2)c2nc3ccccc3nc2n1Cc1ccco1 (stereo not drawn) | 1930% (active)
43 | CCCCCCC(=O)N/N=C/c1c(O)n(CCc2ccccc2)c(=O)[nH]c1=O | -0.94% (inactive)
44 | CCOP(=O)(Cc1cc(C#N)oc1C)OCC | 7.87% (inactive)
45 | Cn1c(O)c(/C=C/C=Nc2ccccc2)c(=O)n(C)c1=S | 21.7% (active)
46 | CCC(CO)NC(=O)C1C=C2c3cccc4[nH]cc(c34)CC2N(C)C1 (stereo not drawn) | 9.84% (inactive)

Row | SMILES | activation
47 | CCN(CC)c1ccc(N=Cc2c(O)n(Cc3ccco3)c(=O)[nH]c2=O)cc1 | 5.39% (inactive)
48 | CCOCCCn1c(N)c(C(=O)Nc2sc3c(c2C(=O)OC)CCCC3)c2nc3ccccc3nc21 | 12.7% (active)
49 | CC(C)C[C@H]1C(=O)N2CCC[C@H]2[C@]2(O)O[C@](NC(=O)[C@@H]3C=C4c5cccc6[nH]cc(c56)C[C@H]4N(C)C3)(C(C)C)C(=O)N12 | 8.78% (inactive)
50 | O=c1[nH]c(O)c(/C=C2\C=Nc3ccc(OCc4ccccc4)cc32)c(=O)[nH]1 | 8.62% (inactive)
51 | Cc1ccc(C)c(Cn2c(C(=O)O)c(C=O)c3ccccc32)c1 | 4.27% (inactive)
52 | CC(C)n1c(=O)c(C=Nc2cccc([N+](=O)[O-])c2)c(O)n(CCc2ccccc2)c1=O | 19.7% (active)
53 | CCOC(=O)C1CCCN(c2ccc([N+](=O)[O-])c3nonc23)C1 (stereo not drawn) | 16.5% [scaled from EC20 to saturating calcium] (active)
54 | Cc1cc(Cl)nc(N)n1 | 96.2% (active)
55 | CCOC(=O)c1cc(CC)sc1/N=C/c1c(O)[nH]c(=S)[nH]c1=O | 8.76% (inactive)
56 | CN1C[C@H](CO)C=C2c3cccc4[nH]cc(c34)C[C@H]21 | -3.89% (inactive)
57 | CC1(C)OC(c2ccccc2)=C/C(=C/C=C2C(=O)NC(=O)NC2=O)O1 | 6.59% (inactive)
58 | COc1ccc(-n2c(O)c(/C=C/C=Nc3ccccc3)c(=O)[nH]c2=O)cc1 | 5.05% (inactive)
59 | C[C@]12CCC(=O)C=C1CC[C@@H]1[C@@H]2CC[C@]2(C)C(=O)CC[C@@H]12 | -0.04% (inactive)
60 | Nc1c2c(nc3ccccc13)CCN(Cc1ccccc1)C2 | 87.8% (active)
61 | CN(C)P(=O)(CCl)Nc1ccccc1 (stereo not drawn) | 38.8% (active)
62 | O=C1NC(=O)N(Cc2ccccc2)C(=O)/C1=C\N1CCCc2ccccc21 | 3.9% (inactive)
63 | CC(C)c1ccc(N2C(=O)NC(=O)/C(=C/C=C/c3ccco3)C2=O)cc1 | 7.28% (inactive)
64 | O=C(O)C1=CC2c3ccccc3C1c1ccccc12 | 11.7% (active)
65 | CCOC(=O)c1ccccc1C(=O)OCC | 4170% (active)
66 | Nc1ccc2nonc2c1[N+](=O)[O-] | 6.77% (inactive)
67 | O=c1[nH]c(=O)n(C2CCCCC2)c(O)c1/C=C/C=Nc1ccccc1 | 12.3% (active)
68 | C[C@]12CCC3C(CC[C@H]4C[C@@H](O)[C@H](O)C[C@]34C)C1CC[C@@H]2O (stereo partly drawn) | 24.5% (active)
